# Experimental data from PubChem BioAssay AID602407 (Southern Research Specialized Biocontainment Screening …, 2012).
# Active and inactive are the calls of the source.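 How the source made its calls: active means inhibition of 30% or more at any tested concentration; inactive means the rest.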
# Target: Cytosol aminopeptidase (Homo sapiens) (UniProt P28838)
# Test: HuM17LAP enzyme activity inhibition – biochemical, QFRET fluorogenic substrate, counter-screen for PfM17LAP inhibitor project, dose response (AID 602407)
# Settings: recombinant human M17LAP, H-Leu-NHMec fluorogenic cleavage
# Method in brief: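 system = recombinant human M17LAP enzyme | dosing = ten twofold steps from 100 µM, 2% DMSO | times = 90 min reaction, room temperature | technique = fluorescence of released NHMec, excitation 370 nm, emission 460 nm | read-out basis = % inhibition and IC50 from constrained four-parameter fit | controls = full reaction and enzyme-free controls | replicates = triplicates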
# Sequence of Cytosol aminopeptidase (Homo sapiens) (P28838 whole entry, looked up): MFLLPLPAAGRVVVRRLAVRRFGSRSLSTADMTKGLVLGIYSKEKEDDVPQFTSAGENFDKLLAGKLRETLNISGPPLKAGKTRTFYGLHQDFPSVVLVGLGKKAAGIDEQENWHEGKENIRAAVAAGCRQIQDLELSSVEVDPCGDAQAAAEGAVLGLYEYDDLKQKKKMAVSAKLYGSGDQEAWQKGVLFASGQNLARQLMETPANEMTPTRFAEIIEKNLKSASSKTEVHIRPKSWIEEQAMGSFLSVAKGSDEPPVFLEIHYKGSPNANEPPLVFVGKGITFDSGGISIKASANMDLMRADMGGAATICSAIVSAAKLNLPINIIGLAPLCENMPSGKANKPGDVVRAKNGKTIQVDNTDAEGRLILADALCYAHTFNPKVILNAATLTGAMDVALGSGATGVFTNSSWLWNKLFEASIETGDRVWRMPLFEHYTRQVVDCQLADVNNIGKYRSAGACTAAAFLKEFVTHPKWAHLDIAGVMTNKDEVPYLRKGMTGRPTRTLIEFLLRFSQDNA
row,SMILES,IC50 [µM]
1,CCC(C)Oc1ccc(CC(=O)NO)cc1 (stereo not drawn),0.38
2,CCCOc1ccc(CC(=O)NO)cc1,0.49
3,CCCCOc1cccc(CC(=O)NO)c1,2.77
4,CCCCOc1ccc(C(C)C(=O)NO)cc1 (stereo not drawn),0.53
5,O=C(NO)c1ccc2ccccc2c1,8.38

# Same assay, conditions: recombinant human M17LAP, H-Leu-NHMec fluorogenic cleavage; at 100 µM (top of the series)
row,SMILES,inhibition
1,CCCCOc1ccc(C(C)C(=O)OC)cc1 (stereo not drawn),inactive
2,CCCCOc1ccc(CN(O)C(=O)c2ccccc2)cc1,inactive
3,CCCCOc1ccc(CN(O)C(C)=O)cc1,inactive
4,CCCOc1ccc(CC(=O)O)cc1,inactive
5,CN(C)CCOc1ccc(CC(=O)O)cc1,inactive
6,CCCCOc1ccc(C(C)(C)C(=O)NO)cc1,inactive
7,CCCCOc1ccc(C(C)(C)C(=O)O)cc1,inactive
8,CCCCOc1cccc(CC(=O)OC)c1,inactive
